Where a SMILES comes first, the peptide text is derived from it. The star is where a group is joined. Dansyl = CN(C)c1cccc2c(S(=O)(=O)*)cccc12

In one assay the target is T1, protein farnesyltransferase (FTase) (Rattus norvegicus, UniProt Q02293+Q04631). The experiment in a line: Steady state continuous dansyl fluorescence assay, kcat/Km peptide. The assay is classed as biochemical. The note with it: initial library, multiple-turnover substrates; 10 μM FPP, 0.4–10 μM dansylated peptide, 25–300 nM FTase, 50 mM HEPPSO pH 7.8, 5 mM TCEP, 5 mM MgCl2, 10 μM ZnCl, 25 °C. The gist of the method: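 Dansyl-TKCxxx peptides (0.4–10 μM) with saturating FPP 10 μM, 50 mM HEPPSO pH 7.8, 5 mM TCEP, 5 mM MgCl2, 10 μM ZnCl, 25 °C. FTase (25–300 nM) started the reaction. Dansyl fluorescence (ex 340, em 520 nm) followed to endpoint (~2–6 h). Rates converted to product using endpoint fluorescence. kcat/Km from linear or Michaelis–Menten fit of V/[E] versus peptide.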
On to CGIA, for which the kcat/Km is 0.16 ± 0.05 mM⁻¹ s⁻¹.
Turning to CGLF, the kcat/Km was determined as 0.45 ± 0.06 mM⁻¹ s⁻¹.
Still for that read-out and setting: under CGLY stands 1.0 ± 0.1 mM⁻¹ s⁻¹; under CLML, 0.15 ± 0.02 mM⁻¹ s⁻¹; under CNLM, 1.0 ± 0.3 mM⁻¹ s⁻¹.
Turning to CQTA, the kcat/Km is 0.53 ± 0.02 mM⁻¹ s⁻¹.
Turning to CSVQ, the specificity constant (kcat/Km) is 1.2 ± 0.4 mM⁻¹ s⁻¹.
Turning to CTVF, the catalytic efficiency (kcat/Km) was 1.3 ± 0.1 mM⁻¹ s⁻¹.
For CVLQ, the catalytic efficiency (kcat/Km) came to 0.78 ± 0.03 mM⁻¹ s⁻¹.
For the compound CVQM, the catalytic efficiency (kcat/Km) came to 0.27 ± 0.03 mM⁻¹ s⁻¹.

The assay is the same for the next values; noted with them: targeted library, multiple-turnover substrates; dansyl fluorescence, 25 °C.
For CALQ, the “kcat/KM^peptide” value is 12 ± 2 mM⁻¹ s⁻¹.
On the same count and under the same terms, under CALV stands 0.10 ± 0.02 mM⁻¹ s⁻¹.
CDVK: the “kcat/KM^peptide” value came out at 3.6 ± 0.8 mM⁻¹ s⁻¹.
Regarding CEIQ, the “kcat/KM^peptide” value came to 3.1 ± 0.6 mM⁻¹ s⁻¹.
CFPS: the “kcat/KM^peptide” value stood at 4.7 ± 0.5 mM⁻¹ s⁻¹.
Consider CFTN, for which the “kcat/KM^peptide” value is 0.97 ± 0.07 mM⁻¹ s⁻¹.
Consider CFVN, for which the “kcat/KM^peptide” value worked out at 2.1 ± 0.7 mM⁻¹ s⁻¹.
Regarding CGVV, the “kcat/KM^peptide” value was determined as 0.09 ± 0.03 mM⁻¹ s⁻¹.
Same read-out and setting: under CHIM stands 3.3 ± 0.4 mM⁻¹ s⁻¹; under CHIQ, 2.2 ± 0.6 mM⁻¹ s⁻¹.
Same read-out and setting: under CHLM stands 2.0 ± 0.3 mM⁻¹ s⁻¹; under CHLS, 0.46 ± 0.02 mM⁻¹ s⁻¹.
CHVM: the “kcat/KM^peptide” value turned out to be 10 ± 8 mM⁻¹ s⁻¹.
Turning to CHVQ, the “kcat/KM^peptide” value is 4.5 ± 0.8 mM⁻¹ s⁻¹.
For CKIV, the “kcat/KM^peptide” value is 0.87 ± 0.07 mM⁻¹ s⁻¹.
With CLLV, the “kcat/KM^peptide” value worked out at 0.10 ± 0.06 mM⁻¹ s⁻¹.
The same measure, in the same setting: in the case of CNLK it was 6.3 ± 1.6 mM⁻¹ s⁻¹; in that of CSLA, 2.5 ± 0.3 mM⁻¹ s⁻¹; in that of CSLH, 0.21 ± 0.01 mM⁻¹ s⁻¹.
As for CTIV, the “kcat/KM^peptide” value came out at 7.2 ± 0.8 mM⁻¹ s⁻¹.
On to CTVS, for which the “kcat/KM^peptide” value was 5.8 ± 1.2 mM⁻¹ s⁻¹.
Same read-out and setting: under CVHF stands 0.46 ± 0.04 mM⁻¹ s⁻¹; under CYIS, 12 ± 5 mM⁻¹ s⁻¹; under CYLA, 4.7 ± 0.3 mM⁻¹ s⁻¹.

The next assay addresses T1, protein farnesyltransferase (FTase).
Assay: not given
The assay is classed as biochemical. The note with it: single-turnover only (STO) peptides, initial library; 0.4–0.8 μM FTase, 50–100 μM dansylated peptide, 0.1–0.2 μM FPP, 50 mM HEPPSO pH 7.8, 5 mM MgCl2, 2 mM TCEP, 25 °C. In a few lines:
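Stopped-flow, pre-mix levels: FTase (0.8–1.6 μM) with FPP (0.2–0.4 μM) in HEPPSO pH 7.8, MgCl2, TCEP, plus a phosphate mop (PNPase 0.5 units mL−1, 15 mM 7-methylguanosine). This is mixed 1:1 with dansylated peptide (100 or 200 μM) containing MDCC-labelled A197C PBP (5–10 μM), inorganic pyrophosphatase and the mop. Emission is followed at 450 nm, and a single-exponential fit gives kfarn.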
CAKS registered a kfarn of 2.3 ± 0.2 s⁻¹.
Same read-out and setting: in the case of CAVL it was 0.91 ± 0.09 s⁻¹; in that of CPLG, 0.019 ± 0.001 s⁻¹; in that of CSEA, 0.020 ± 0.002 s⁻¹.
CVLL: the kfarn came to 0.83 ± 0.08 s⁻¹.
In turn, CVSS showed a kfarn of 0.097 ± 0.009 s⁻¹.
With TKCYSN, the kfarn was found to be 0.0025 ± 0.0002 s⁻¹.

Still in this assay, the particulars now being: single-turnover only (STO) peptides, initial library; 0.4–0.8 μM FTase, 50–100 μM dansylated peptide, 0.1–0.2 μM FPP, 50 mM HEPPSO pH 7.8, 5 mM MgCl2, 2 mM TCEP, 25 °C; listed as TKCYSN.
On to TKCYSN, for which the kfarn amounted to 0.0025 s⁻¹.

Another assay concerns the target FTase·I2 complex (Rattus norvegicus, UniProt Q02293+Q04631). The experiment in a line: Peptide binding affinity by fluorescence anisotropy.
Settings: not given
Take `CC[C@H](C)[C@H](NC(=O)[C@H](CS)NC(=O)[C@H](CCCCN)NC(=O)[C@@H](NS(=O)(=O)c1cccc2c(N(C)C)cccc12)[C@@H](C)O)C(=O)N[C@H](C(=O)N[C@@H](C)C(=O)O)C(C)C` [CIVA] (Dansyl-TKCIVA-OH): the Kd stood at 5 ± 2 nM.
On the same count and under the same terms, under `CC[C@H](C)[C@H](NC(=O)[C@H](CO)NC(=O)[C@H](CS)NC(=O)[C@H](CCCCN)NC(=O)[C@@H](NS(=O)(=O)c1cccc2c(N(C)C)cccc12)[C@@H](C)O)C(=O)N[C@@H](CCSC)C(=O)O` [CSIM] (Dansyl-TKCSIM-OH) stands 6 ± 2 nM.

One may read the kcat/Km as the turnover number divided by the Michaelis constant. In general, Kd refers to the concentration at which binding is half-saturated. Read a high Kd as a looser complex.

For the origin of these results see PMC2916699 (Journal of molecular biology, 2009).
